Source: ChEMBL document CHEMBL1154778, “Synthesis and biological evaluation of C-5 methyl substituted 4-arylthio and 4-aryloxy-3-Iodopyridin-2(1H)-one type anti-HIV agents” (J Med Chem, 2009)

Tested on: Human immunodeficiency virus 1
Assay: Antiviral activity against HIV1 HXB2 harboring Y181C mutant reverse transcriptase infected in human MT4 cells after 5 days by MTT assay
Type: functional, organism-based
Details: Human immunodeficiency virus 1, HXB2, MT4, 120 h
Summary of the method: (§1)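 Mutant viruses were made by recombining the mutant PR-RT sequence into a PR-RT-deleted HIV-1 HXB2 proviral clone. MT4 cells were grown in RPMI 1640 with 10% FCS and antibiotics. Virus at 200 CCID50/well and 30000 cells/well were incubated with varied compound concentrations for 5 days at 37 °C, 5% CO2. MTT viability gave IC50, the concentration giving 50% infection versus the drug-free control.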

| SMILES | IC50 [nM] |
| --- | --- |
| Cc1cc(C)cc(Oc2c(CN3CCN(C(=O)c4ccco4)CC3)c(C)[nH]c(=O)c2I)c1 | 125 |
| Cc1cc(C)cc(Sc2c(Cn3ccnc3)c(C)[nH]c(=O)c2I)c1 | 7.9 |
| Cc1cc(C)cc(Sc2c(CNC=O)c(C)[nH]c(=O)c2I)c1 | 31.6 |
| COCCOCc1c(C)[nH]c(=O)c(I)c1Oc1cc(C)cc(C)c1 | 10 |
| Cc1cc(C)cc(Sc2c(CN3CCOC(CN(C)C)C3)c(C)[nH]c(=O)c2I)c1 (centres undefined) | 158 |
| COC1CCN(Cc2c(C)[nH]c(=O)c(I)c2Sc2cc(C)cc(C)c2)CC1 | 199 |
| COCCC1CN(Cc2c(C)[nH]c(=O)c(I)c2Sc2cc(C)cc(C)c2)CCO1 (centres undefined) | 63 |
| Cc1cc(C)cc(Sc2c(Cn3cc(Br)cn3)c(C)[nH]c(=O)c2I)c1 | 39.8 |
| Cc1cc(C)cc(Oc2c(CSC3CCCC3)c(C)[nH]c(=O)c2I)c1 | 100 |
| Cc1cc(C)cc(Oc2c(CN3CCOC(CC#N)C3)c(C)[nH]c(=O)c2I)c1 (centres undefined) | 31.6 |
| CNC(=O)CSCc1c(C)[nH]c(=O)c(I)c1Sc1cc(C)cc(C)c1 | 39.8 |

Tested on: Human immunodeficiency virus 1
Assay: Antiviral activity against HIV1 HXB2 harboring K103N mutant reverse transcriptase infected in human MT4 cells after 5 days by MTT assay
Type: functional, organism-based
Details: Human immunodeficiency virus 1, HXB2, MT4, 120 h
Summary of the method: as §1

| SMILES | IC50 [nM] |
| --- | --- |
| Cc1cc(C)cc(Oc2c(CN3CCN(C(=O)c4ccco4)CC3)c(C)[nH]c(=O)c2I)c1 | 25.1 |
| Cc1cc(C)cc(Sc2c(Cn3ccnc3)c(C)[nH]c(=O)c2I)c1 | 0.79 |
| Cc1cc(C)cc(Sc2c(CNC=O)c(C)[nH]c(=O)c2I)c1 | 1.25 |
| COCCOCc1c(C)[nH]c(=O)c(I)c1Oc1cc(C)cc(C)c1 | 50.1 |
| COC1CCN(Cc2c(C)[nH]c(=O)c(I)c2Sc2cc(C)cc(C)c2)CC1 | 12.5 |
| COCCC1CN(Cc2c(C)[nH]c(=O)c(I)c2Sc2cc(C)cc(C)c2)CCO1 (centres undefined) | 5.01 |
| Cc1cc(C)cc(Sc2c(Cn3cc(Br)cn3)c(C)[nH]c(=O)c2I)c1 | 5.01 |
| Cc1cc(C)cc(Oc2c(CSC3CCCC3)c(C)[nH]c(=O)c2I)c1 | 31.6 |
| Cc1cc(C)cc(Oc2c(CN3CCOC(CC#N)C3)c(C)[nH]c(=O)c2I)c1 (centres undefined) | 6.3 |
| CNC(=O)CSCc1c(C)[nH]c(=O)c(I)c1Sc1cc(C)cc(C)c1 | 3.98 |

Tested on: Human immunodeficiency virus 1
Assay: Antiviral activity against HIV-1 LAI harboring wild type reverse transcriptase infected in human MT4 cells after 5 days by MTT assay
Type: functional, organism-based
Details: Human immunodeficiency virus 1, LAI, MT4, 120 h
Summary of the method: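 MT4 cells were kept in RPMI 1640 with 10% fetal calf serum and antibiotics at 37 °C, 5% CO2. A range of compound concentrations was incubated with HIV-1 LAI at 200 CCID50/well and 30000 MT4 cells/well for 5 days at 37 °C. Cell viability was read by MTT, and IC50 was the concentration giving 50% infection versus the drug-free control.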

| SMILES | IC50 [nM] |
| --- | --- |
| Cc1cc(C)cc(Oc2c(CN3CCN(C(=O)c4ccco4)CC3)c(C)[nH]c(=O)c2I)c1 | 10 |
| Cc1cc(C)cc(Sc2c(Cn3ccnc3)c(C)[nH]c(=O)c2I)c1 | 1.25 |
| Cc1cc(C)cc(Sc2c(CNC=O)c(C)[nH]c(=O)c2I)c1 | 1.25 |
| COCCOCc1c(C)[nH]c(=O)c(I)c1Oc1cc(C)cc(C)c1 | 1.58 |
| Cc1cc(C)cc(Sc2c(CN3CCOC(CN(C)C)C3)c(C)[nH]c(=O)c2I)c1 (centres undefined) | 5.01 |
| COC1CCN(Cc2c(C)[nH]c(=O)c(I)c2Sc2cc(C)cc(C)c2)CC1 | 3.98 |
| COCCC1CN(Cc2c(C)[nH]c(=O)c(I)c2Sc2cc(C)cc(C)c2)CCO1 (centres undefined) | 3.98 |
| Cc1cc(C)cc(Sc2c(Cn3cc(Br)cn3)c(C)[nH]c(=O)c2I)c1 | 10 |
| Cc1cc(C)cc(Oc2c(CSC3CCCC3)c(C)[nH]c(=O)c2I)c1 | 10 |
| Cc1cc(C)cc(Oc2c(CN3CCOC(CC#N)C3)c(C)[nH]c(=O)c2I)c1 (centres undefined) | 6.3 |
| CNC(=O)CSCc1c(C)[nH]c(=O)c(I)c1Sc1cc(C)cc(C)c1 | 1.58 |

Tested on: Human immunodeficiency virus 1
Assay: Antiviral activity against HIV1 HXB2 harboring Y188L mutant reverse transcriptase infected in human MT4 cells after 5 days by MTT assay
Type: functional, organism-based
Details: Human immunodeficiency virus 1, HXB2, MT4, 120 h
Summary of the method: as §1

| SMILES | IC50 [nM] |
| --- | --- |
| Cc1cc(C)cc(Oc2c(CN3CCN(C(=O)c4ccco4)CC3)c(C)[nH]c(=O)c2I)c1 | 158 |
| Cc1cc(C)cc(Sc2c(Cn3ccnc3)c(C)[nH]c(=O)c2I)c1 | 50.1 |
| Cc1cc(C)cc(Sc2c(CNC=O)c(C)[nH]c(=O)c2I)c1 | 199 |
| COCCOCc1c(C)[nH]c(=O)c(I)c1Oc1cc(C)cc(C)c1 | 158 |
| Cc1cc(C)cc(Sc2c(CN3CCOC(CN(C)C)C3)c(C)[nH]c(=O)c2I)c1 (centres undefined) | 1000 |
| COC1CCN(Cc2c(C)[nH]c(=O)c(I)c2Sc2cc(C)cc(C)c2)CC1 | 2000 |
| COCCC1CN(Cc2c(C)[nH]c(=O)c(I)c2Sc2cc(C)cc(C)c2)CCO1 (centres undefined) | 398 |
| Cc1cc(C)cc(Sc2c(Cn3cc(Br)cn3)c(C)[nH]c(=O)c2I)c1 | 316 |
| Cc1cc(C)cc(Oc2c(CSC3CCCC3)c(C)[nH]c(=O)c2I)c1 | 630 |
| Cc1cc(C)cc(Oc2c(CN3CCOC(CC#N)C3)c(C)[nH]c(=O)c2I)c1 (centres undefined) | 100 |
| CNC(=O)CSCc1c(C)[nH]c(=O)c(I)c1Sc1cc(C)cc(C)c1 | 794 |

Tested on: not listed separately
Assay: Selectivity index, ratio of CC50 for human MT4 cells to IC50 for HIV-1 LAI harboring wild type reverse transcriptase infected in human MT4 cells
Type: functional
Details: not given
Summary of the method: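 Cytotoxicity was measured in mock-infected MT4 cultures (30000 cells/well) given the same compound concentration range, run in parallel with the infected cultures for 5 days at 37 °C, 5% CO2, with MTT viability. CC50 was the concentration reducing viability by 50% versus the drug-free control. SI was CC50 divided by IC50 against HIV-1 LAI.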

| SMILES | Ratio CC50/IC50 |
| --- | --- |
| Cc1cc(C)cc(Oc2c(CN3CCN(C(=O)c4ccco4)CC3)c(C)[nH]c(=O)c2I)c1 | 1585 |
| Cc1cc(C)cc(Sc2c(Cn3ccnc3)c(C)[nH]c(=O)c2I)c1 | 15849 |
| Cc1cc(C)cc(Sc2c(CNC=O)c(C)[nH]c(=O)c2I)c1 | >79433 |
| COCCOCc1c(C)[nH]c(=O)c(I)c1Oc1cc(C)cc(C)c1 | >63096 |
| Cc1cc(C)cc(Sc2c(CN3CCOC(CN(C)C)C3)c(C)[nH]c(=O)c2I)c1 (centres undefined) | >5012 |
| COC1CCN(Cc2c(C)[nH]c(=O)c(I)c2Sc2cc(C)cc(C)c2)CC1 | 10000 |
| COCCC1CN(Cc2c(C)[nH]c(=O)c(I)c2Sc2cc(C)cc(C)c2)CCO1 (centres undefined) | 12589 |
| Cc1cc(C)cc(Sc2c(Cn3cc(Br)cn3)c(C)[nH]c(=O)c2I)c1 | >10000 |
| Cc1cc(C)cc(Oc2c(CSC3CCCC3)c(C)[nH]c(=O)c2I)c1 | >10000 |
| Cc1cc(C)cc(Oc2c(CN3CCOC(CC#N)C3)c(C)[nH]c(=O)c2I)c1 (centres undefined) | >15849 |
| CNC(=O)CSCc1c(C)[nH]c(=O)c(I)c1Sc1cc(C)cc(C)c1 | >63096 |
